ChEMBL document CHEMBL4706704, “Potential of substituted quinazolines to interact with multiple targets in the treatment of cancer” (Bioorg Med Chem, 2021)
pEC50, pIC50: −log10 of the molar value.

Experiments:
U-251 = experiment: Cytotoxicity against human U-251 cells assessed as reduction in cell viability by Sulforhodamine B assay; format: functional, cell-based
Bos taurus [1] = species: Bos taurus; experiment: Displacement of [3H]-colchicine from bovine brain tubulin at 1 uM after 10 mins by DEAE-cellulose filter method relative to control; format: tissue-based
Procedure, shortened: (§1)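 Tubulin 0.1 mg/mL (1.0 μM) incubated at 37 °C with 5.0 μM [3H]colchicine and inhibitor at 1.0 or 5.0 μM.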

[2] = biological target: T1, Platelet-derived growth factor receptor beta (Homo sapiens, UniProt P09619); experiment: Inhibition of PDGFRbeta in human SH-SY5Y cells preincubated for 60 mins followed by PDGF stimulation and measured after 10 mins by ELISA; format: cell-based
T1 sequence (P09619 whole entry): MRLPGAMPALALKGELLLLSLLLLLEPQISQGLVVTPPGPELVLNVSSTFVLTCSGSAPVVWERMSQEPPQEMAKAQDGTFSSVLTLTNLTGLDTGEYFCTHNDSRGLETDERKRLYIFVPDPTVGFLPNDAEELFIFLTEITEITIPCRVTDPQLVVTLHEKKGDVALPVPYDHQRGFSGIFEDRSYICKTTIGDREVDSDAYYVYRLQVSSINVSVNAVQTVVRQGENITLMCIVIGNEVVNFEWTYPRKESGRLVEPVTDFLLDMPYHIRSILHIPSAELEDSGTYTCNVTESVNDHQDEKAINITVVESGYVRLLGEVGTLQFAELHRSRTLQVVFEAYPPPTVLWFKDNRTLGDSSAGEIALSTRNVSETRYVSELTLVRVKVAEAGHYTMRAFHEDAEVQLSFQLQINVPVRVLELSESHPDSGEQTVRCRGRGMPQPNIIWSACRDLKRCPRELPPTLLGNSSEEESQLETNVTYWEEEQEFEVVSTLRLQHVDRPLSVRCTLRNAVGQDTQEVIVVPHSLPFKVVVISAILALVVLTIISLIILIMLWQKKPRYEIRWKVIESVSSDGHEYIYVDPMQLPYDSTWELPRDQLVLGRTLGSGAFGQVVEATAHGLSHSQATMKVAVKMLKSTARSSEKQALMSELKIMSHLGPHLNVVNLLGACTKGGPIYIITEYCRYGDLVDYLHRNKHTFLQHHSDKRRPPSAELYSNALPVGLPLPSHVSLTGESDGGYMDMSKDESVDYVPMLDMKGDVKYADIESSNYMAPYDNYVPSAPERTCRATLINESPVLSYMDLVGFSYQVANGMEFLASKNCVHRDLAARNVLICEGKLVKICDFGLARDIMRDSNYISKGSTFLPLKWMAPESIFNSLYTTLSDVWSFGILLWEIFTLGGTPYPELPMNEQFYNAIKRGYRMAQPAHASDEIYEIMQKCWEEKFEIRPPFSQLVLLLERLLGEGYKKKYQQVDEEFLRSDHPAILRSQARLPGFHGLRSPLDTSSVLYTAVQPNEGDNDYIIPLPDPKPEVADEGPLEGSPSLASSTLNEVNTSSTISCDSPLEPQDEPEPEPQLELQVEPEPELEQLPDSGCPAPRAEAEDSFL

A-431 = experiment: Cytotoxicity against human A-431 cells assessed as reduction in cell viability by Sulforhodamine B assay; format: functional, cell-based
[3] = biological target: T2, Vascular endothelial growth factor receptor 2 (Homo sapiens, UniProt P35968); experiment: Inhibition of VEGFR2 in human U251 cells preincubated for 60 mins followed by VEGF stimulation and measured after 10 mins by ELISA; format: cell-based, U-251
T2 sequence (P35968 whole entry): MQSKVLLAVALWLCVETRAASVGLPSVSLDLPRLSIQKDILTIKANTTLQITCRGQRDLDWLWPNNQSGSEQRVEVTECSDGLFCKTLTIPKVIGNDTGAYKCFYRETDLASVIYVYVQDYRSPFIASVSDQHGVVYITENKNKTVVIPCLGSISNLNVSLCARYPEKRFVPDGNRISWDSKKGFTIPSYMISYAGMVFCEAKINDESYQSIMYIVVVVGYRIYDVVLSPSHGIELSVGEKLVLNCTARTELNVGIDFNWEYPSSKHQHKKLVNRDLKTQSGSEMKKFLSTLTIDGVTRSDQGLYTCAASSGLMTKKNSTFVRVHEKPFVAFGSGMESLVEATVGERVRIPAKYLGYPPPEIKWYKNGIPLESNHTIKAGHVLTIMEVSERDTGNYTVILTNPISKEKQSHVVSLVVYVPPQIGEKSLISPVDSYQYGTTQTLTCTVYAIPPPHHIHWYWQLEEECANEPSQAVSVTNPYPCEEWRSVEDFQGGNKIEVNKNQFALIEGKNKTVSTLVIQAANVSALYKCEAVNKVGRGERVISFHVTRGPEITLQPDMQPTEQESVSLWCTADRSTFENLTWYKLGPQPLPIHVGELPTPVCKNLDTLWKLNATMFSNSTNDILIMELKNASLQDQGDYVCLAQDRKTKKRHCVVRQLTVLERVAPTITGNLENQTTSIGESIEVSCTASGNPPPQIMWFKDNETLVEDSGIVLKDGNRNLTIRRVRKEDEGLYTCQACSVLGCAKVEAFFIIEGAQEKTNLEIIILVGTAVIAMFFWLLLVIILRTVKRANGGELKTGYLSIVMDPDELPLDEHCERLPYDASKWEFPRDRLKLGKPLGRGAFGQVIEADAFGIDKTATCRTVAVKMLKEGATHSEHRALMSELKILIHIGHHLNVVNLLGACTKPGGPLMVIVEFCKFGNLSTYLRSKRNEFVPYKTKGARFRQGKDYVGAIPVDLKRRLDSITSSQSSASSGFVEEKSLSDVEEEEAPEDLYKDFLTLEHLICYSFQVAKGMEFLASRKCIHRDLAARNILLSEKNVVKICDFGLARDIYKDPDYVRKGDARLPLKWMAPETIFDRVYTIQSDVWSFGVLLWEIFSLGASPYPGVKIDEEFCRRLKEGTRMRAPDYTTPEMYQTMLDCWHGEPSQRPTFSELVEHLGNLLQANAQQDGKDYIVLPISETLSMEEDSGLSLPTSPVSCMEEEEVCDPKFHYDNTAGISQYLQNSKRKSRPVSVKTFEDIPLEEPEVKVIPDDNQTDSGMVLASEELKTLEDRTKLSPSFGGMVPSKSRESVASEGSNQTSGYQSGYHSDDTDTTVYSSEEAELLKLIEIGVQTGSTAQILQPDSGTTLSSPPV

Chorioallantoic membrane [4] = experiment: Antiangiogenic activity in Leghorn chicken fertilized egg chorioallantoic membrane assessed as reduction in VEGF/bFGF stimulated neovascularization after 40 hrs by microscopic based CAM assay; format: functional, tissue-based; settings: Gallus gallus
Procedure, shortened: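 VEGF/bFGF applied at saturation to a testing disk on the CAM. Compounds at various doses were added to the same disk 8 h later, then incubated 40 h more. Vessels were counted in 5–7 grids at 7.5X. Values are percent of growth-factor-only. IC50 by non-linear regression, 2–3 experiments, 2–5 replicates each.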

Bos taurus [5] = species: Bos taurus; experiment: Displacement of [3H]-colchicine from bovine brain tubulin at 5 uM after 10 mins by DEAE-cellulose filter method relative to control; format: tissue-based; procedure, shortened: as §1
[6] = biological target: T3, Epidermal growth factor receptor (Homo sapiens, UniProt P00533); experiment: Inhibition of EGFR in human A431 cells preincubated for 60 mins followed by EGF stimulation and measured after 10 mins by ELISA; format: cell-based, A-431
T3 sequence (P00533 whole entry): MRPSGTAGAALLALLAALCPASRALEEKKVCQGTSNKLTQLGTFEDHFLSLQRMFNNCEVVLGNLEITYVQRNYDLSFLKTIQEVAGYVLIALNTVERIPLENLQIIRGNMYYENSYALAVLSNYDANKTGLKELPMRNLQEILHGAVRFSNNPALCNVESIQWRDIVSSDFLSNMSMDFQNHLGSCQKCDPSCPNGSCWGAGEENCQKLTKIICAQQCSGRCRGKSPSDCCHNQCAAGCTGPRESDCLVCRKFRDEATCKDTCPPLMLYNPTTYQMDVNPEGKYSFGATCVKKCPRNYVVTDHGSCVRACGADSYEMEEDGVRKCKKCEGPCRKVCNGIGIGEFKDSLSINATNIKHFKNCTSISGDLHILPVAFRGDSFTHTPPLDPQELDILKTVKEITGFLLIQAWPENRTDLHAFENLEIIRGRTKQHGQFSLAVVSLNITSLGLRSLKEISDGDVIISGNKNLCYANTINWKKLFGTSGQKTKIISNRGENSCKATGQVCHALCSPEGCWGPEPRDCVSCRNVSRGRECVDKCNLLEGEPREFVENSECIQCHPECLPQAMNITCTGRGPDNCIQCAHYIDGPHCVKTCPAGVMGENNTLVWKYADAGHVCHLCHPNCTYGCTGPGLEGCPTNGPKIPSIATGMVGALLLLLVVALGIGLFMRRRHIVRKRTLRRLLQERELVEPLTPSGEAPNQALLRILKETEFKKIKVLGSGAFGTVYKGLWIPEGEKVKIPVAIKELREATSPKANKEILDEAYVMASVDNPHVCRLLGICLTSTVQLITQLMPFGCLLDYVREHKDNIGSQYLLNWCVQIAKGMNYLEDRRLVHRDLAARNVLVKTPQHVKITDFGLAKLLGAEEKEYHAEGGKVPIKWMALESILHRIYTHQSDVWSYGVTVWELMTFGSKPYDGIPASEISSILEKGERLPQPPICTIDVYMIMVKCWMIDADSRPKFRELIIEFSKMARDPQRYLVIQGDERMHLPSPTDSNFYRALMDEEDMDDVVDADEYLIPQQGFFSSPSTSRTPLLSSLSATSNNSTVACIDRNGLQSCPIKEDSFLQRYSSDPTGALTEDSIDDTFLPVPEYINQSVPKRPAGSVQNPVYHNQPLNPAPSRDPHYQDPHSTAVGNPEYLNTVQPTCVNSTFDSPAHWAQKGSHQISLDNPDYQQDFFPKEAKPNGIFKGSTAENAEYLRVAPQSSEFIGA

[7] = Induction of microtubule depolymerization in rat A10 cells incubated for over night by immunofluorescence method; format: cell-based
Procedure, shortened: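 Rat A-10 cells were exposed overnight, fixed in cold methanol and stained for microtubules by indirect immunofluorescence with a β-tubulin antibody.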

[8] = Resistant index, ratio of IC50 for cytotoxicity against human HeLa cells expressing WT-beta3 to IC50 for cytotoxicity against human HeLa cells; format: functional
MDA-MB-435 = experiment: Antiproliferative activity against human MDA-MB-435 cells assessed as reduction in cell viability by Sulforhodamine B assay; format: functional, cell-based
Procedure, shortened: (§2)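 SRB proliferation/cytotoxicity assay; parental lines obtained from ATCC. The HeLa WT-βIII line was generated as described in earlier work. IC50 is the average of at least 3 independent experiments, each run with triplicate points.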

[9] = Ratio of EC50 for induction of microtubule depolymerization in rat A10 cells to IC50 for antiproliferative activity against human MDA-MB-435 cells
HeLa [10] = experiment: Cytotoxicity against human HeLa cells assessed as reduction in cell viability by Sulforhodamine B assay; format: functional, cell-based
Procedure, shortened: (§3)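 SRB assay for antiproliferative/cytotoxic effect. HeLa WT-βIII and SK-OV-3-MDR1-6/6 lines were generated as described earlier and run alongside their parental lines.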

SK-OV-3 [11] = experiment: Cytotoxicity against human SK-OV-3 cells assessed as reduction in cell viability by Sulforhodamine B assay; format: functional, cell-based; procedure, shortened: as §2
HeLa [12] = experiment: Cytotoxicity against human HeLa cells over expressing WT-beta3 assessed as reduction in cell viability by Sulforhodamine B assay; format: functional, cell-based; procedure, shortened: as §2
[13] = Resistant index, ratio of IC50 for cytotoxicity against human SK-OV-3 cells over expressing MDR1-6/6 cells to IC50 for cytotoxicity against human SK-OV-3 cells; format: functional
SK-OV-3 [14] = experiment: Cytotoxicity against human SK-OV-3 cells over expressing MDR1-6/6 assessed as reduction in cell viability by Sulforhodamine B assay; format: functional, cell-based; procedure, shortened: as §3
Chorioallantoic membrane [15] = experiment: Potency index, ratio IC50 for erlotinib to IC50 for test compound for antiangiogenic activity in Leghorn chicken fertilized egg chorioallantoic membrane; format: functional, tissue-based; settings: Gallus gallus
[16] = biological target: T2, Vascular endothelial growth factor receptor 2; experiment: Potency index, ratio of IC50 for erlotinib to IC50 for test compound for inhibition of VEGFR2 in human U251 cells; format: cell-based; settings: U-251
[17] = biological target: T1, Platelet-derived growth factor receptor beta; experiment: Potency index, ratio of IC50 for sunitinib to IC50 for test compound for inhibition of PDGFRbeta in human SH-SY5Y cells; format: cell-based
[18] = biological target: T3, Epidermal growth factor receptor; experiment: Potency index, ratio of IC50 for sunitinib to IC50 for test compound for inhibition of EGFR in human A431 cell; settings: A-431
[19] = biological target: T2, Vascular endothelial growth factor receptor 2; experiment: Potency index, ratio of IC50 for sunitinib to IC50 for test compound for inhibition of VEGFR2 in human U251 cells; format: cell-based; settings: U-251
[20] = biological target: T1, Platelet-derived growth factor receptor beta; experiment: Potency index, ratio of IC50 for erlotinib to IC50 for test compound for inhibition of PDGFRbeta in human SH-SY5Y cells; format: cell-based

pIC50 [2] | pIC50 [3] | pIC50 [6] | SMILES | pIC50 (U-251) | pIC50 (A-431) | pIC50 (Chorioallantoic membrane [4]) | pEC50 [7] | Ratio IC50 [8] | pIC50 (MDA-MB-435) | Ratio [9] | pIC50 (HeLa [10]) | pIC50 (SK-OV-3 [11]) | pIC50 (HeLa [12]) | Ratio IC50 [13] | pIC50 (SK-OV-3 [14]) | further results
7.12 | 7.01 | 8.44 | COc1ccc(N(C)c2nc(Cl)nc3ccccc23)cc1 | 7.49 | 8.92 | 3.89 | – | – | – | – | – | – | – | – | – | inhibition (Bos taurus [1]): 92%; inhibition (Bos taurus [5]): 99%
– | – | – | C#Cc1cccc(Nc2ncnc3cc(OCCOC)c(OCCOC)cc23)c1 [ERLOTINIB] | – | – | 5.51 | – | – | – | – | – | – | – | – | – | –
– | – | – | COc1ccc(/C=C\c2cc(OC)c(OC)c(OC)c2)cc1O [COMBRETASTATIN A4] | – | – | – | 8.01 | – | – | – | – | – | – | – | – | –
8.11 | 8.03 | 8.30 | COc1ccc2c(c1)CCCN2c1nc(C)nc2ccccc12 | 8.51 | 8.60 | 5.51 | 8.52 | 1 | 8.96 | 2.7 | 8.92 | 8.82 | 8.92 | 1.5 | 8.66 | Ratio IC50 (Chorioallantoic membrane [15]): 9.4
7.53 | 7.77 | 7.97 | COc1cccc2cc(N(C)c3nc(C)nc4ccccc34)ccc12 | 8.38 | 8.28 | – | 8.62 | 0.7 | 8.70 | 1.2 | 8.60 | 8.54 | 8.77 | 1.2 | 8.46 | inhibition (Bos taurus [1]): 88%; inhibition (Bos taurus [5]): 98%
6.64 | 7.83 | 8.06 | CSc1ccc(N(C)c2nc(C)nc3ccccc23)cc1 | 8.31 | 8.54 | – | – | – | – | – | – | – | – | – | – | inhibition (Bos taurus [1]): 91%; inhibition (Bos taurus [5]): 99%
– | – | – | CSc1ccc(N(C)c2ncnc3ccccc23)cc1 | – | – | – | 7.91 | 0.6 | 8.11 | 1.6 | 8.07 | 7.87 | 8.14 | 1.1 | 7.81 | –
– | – | – | CSc1ccc(N(C)c2nc(Cl)nc3ccccc23)cc1 | – | – | – | 8.57 | 0.6 | 8.57 | 1 | 8.30 | 8.48 | 8.49 | 1.1 | 8.46 | –
– | – | – | COc1ccc(N(C)c2ncnc3ccccc23)cc1 | – | – | – | 8.09 | 0.9 | 8.15 | 1.2 | 8.07 | 7.98 | – | 1.4 | 7.84 | –
– | – | – | COc1cccc2cc(N(C)c3nc(Cl)nc4ccccc34)ccc12 | – | – | – | 8.72 | 0.6 | 8.85 | 1.4 | 8.55 | 8.55 | 8.80 | 0.9 | 8.59 | –

SMILES | pIC50 [2] | pIC50 [3] | pIC50 [6] | pIC50 (U-251) | pIC50 (A-431) | pIC50 (Chorioallantoic membrane [4]) | pEC50 [7] | Ratio IC50 [8] | pIC50 (MDA-MB-435) | Ratio [9] | pIC50 (HeLa [10]) | pIC50 (SK-OV-3 [11]) | pIC50 (HeLa [12]) | Ratio IC50 [13] | pIC50 (SK-OV-3 [14]) | further results
COc1ccc2c(c1)CCCN2c1ncnc2ccccc12 | 7.27 | 6.95 | 7.31 | 7.56 | 7.79 | – | 7.63 | 0.8 | 7.91 | 1.9 | 7.77 | 7.74 | 7.88 | 1.3 | 7.63 | –
COc1ccc(N(C)c2nc(C)nc3ccccc23)cc1 [VERUBULIN] | 8.25 | 8.08 | 8.55 | – | 9.05 | 5.55 | 8.68 | 0.8 | 8.77 | 1.2 | 8.70 | 8.66 | 8.82 | 1.2 | 8.59 | Ratio IC50 [16]: 15; Ratio IC50 [17]: 15; Ratio IC50 [18]: 61; Ratio IC50 [19]: 2; Ratio IC50 [20]: 2
COc1ccc2c(c1)CCCN2c1nc(Cl)nc2ccccc12 | 7.09 | 7.26 | – | 7.83 | 8.74 | 4.38 | 8.70 | – | 9.15 | – | 9.22 | 9.10 | – | – | 9.00 | –
